{"source": "paper PMC9290503", "about": "(British Journal of Clinical Pharmacology, 2021)", "key": {"[1]": {"assay": "Study 1003 MRD cohorts plasma pharmacokinetics", "assay_type": "in vivo, human", "details": "plasma, non‐Japanese"}, "[2]": {"assay": "Study 1003 MRD cohorts urine pharmacokinetics", "assay_type": "in vivo, human", "details": "for Aet, mean (CV%) / CLR, mean (CV%) / fe,t, mean (CV%): urine, non‐Japanese", "summary_of_the_method": "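Urine was collected pre-dose and over 0–6, 6–12 and 12–24 h on Days 1 and 10 of once-daily oral dosing. Free base was measured by validated UPLC–MS/MS after protein precipitation (calibration 1–2000 ng mL−1; LLOQ 1 ng mL−1). Noncompartmental analysis used nominal intervals; values below LLOQ were treated as zero.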"}, "[3]": {"assay": "Study 1003 CSF pharmacokinetics at steady state", "assay_type": "in vivo, human", "details": "60 mg q.d."}, "[4]": {"assay": "Safety and tolerability, Study 1001", "assay_type": "in vivo, human", "summary_of_the_method": "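Double-blind, placebo-controlled single oral doses (5–60 mg) in healthy adults aged 18–55, given after at least 10 h fasting, with sentinel dosing in the first cohort. Monitored AEs, physical and neurological exams, vital signs, flagged clinical labs and 12-lead ECG. TEAEs counted from first dose to 30 days after. Semen analysis and serum FSH, LH, testosterone and inhibin B were taken at baseline and one or two spermatogenic cycles post-dose. Follow-up to day 60 (±2).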"}, "[5]": {"tested_on": "mouse model of Kabuki syndrome", "details": "ref [7], cited from earlier work"}, "[6]": {"tested_on": "rodent models of neurodevelopmental disorder", "details": "two rodent models of neurodevelopmental disorder; ref [8]; cited from earlier work"}, "[7]": {"details": "preliminary toxicology studies in animals; no reference given; cited from earlier work"}, "human LSD1": {"tested_on": "human LSD1", "details": "targets the catalytic FAD in the LSD1 active site; no reference given; cited from earlier work"}, "[8]": {"details": "after multiple dosing (20–160 mg)"}}}
{"molecule": "Cl.O=C(NC1CCOCC1)c1csc([C@@H]2C[C@H]2NCC2CC2)c1", "note": "[TAK‐418]", "values": [{"measurement": "AUC0–∞, mean (CV%)", "setting": "[1]; 20 mg q.d., Day 1", "result": "515.3 (33.4) h*ng mL^−1"}, {"measurement": "C max, mean (CV%)", "setting": "[1]; 20 mg q.d., Day 1", "result": "85.2 (33.8) ng mL^−1"}, {"measurement": "t max, median (range)", "setting": "[1]; 20 mg q.d., Day 1", "result": "1.75 (1.00–3.00) h"}, {"measurement": "AUC0–24, mean (CV%)", "setting": "[1]; 20 mg q.d., Day 10", "result": "668.2 (34.2) h*ng mL^−1"}, {"measurement": "C max, mean (CV%)", "setting": "[1]; 20 mg q.d., Day 10", "result": "117.8 (30.1) ng mL^−1"}, {"measurement": "t max, median (range)", "setting": "[1]; 20 mg q.d., Day 10", "result": "1.26 (1.00–2.00) h"}, {"measurement": "t ½z, mean (CV%)", "setting": "[1]; 20 mg q.d., Day 10", "result": "4.997 (10.1) h"}, {"measurement": "AUC0–24, mean (CV%)", "setting": "[1]; 60 mg q.d., Day 1", "result": "1445.5 (24.4) h*ng mL^−1"}, {"measurement": "AUC0–∞, mean (CV%)", "setting": "[1]; 60 mg q.d., Day 1", "result": "1476.7 (25.4) h*ng mL^−1"}, {"measurement": "C max, mean (CV%)", "setting": "[1]; 60 mg q.d., Day 1", "result": "276.0 (21.6) ng mL^−1"}, {"measurement": "t max, median (range)", "setting": "[1]; 60 mg q.d., Day 1", "result": "1.50 (1.00–4.00) h"}, {"measurement": "AUC0–24, mean (CV%)", "setting": "[1]; 60 mg q.d., Day 10", "result": "1660.5 (25.4) h*ng mL^−1"}, {"measurement": "C max, mean (CV%)", "setting": "[1]; 60 mg q.d., Day 10", "result": "307.2 (17.0) ng mL^−1"}, {"measurement": "t max, median (range)", "setting": "[1]; 60 mg q.d., Day 10", "result": "1.250 (1.00–3.00) h"}, {"measurement": "t ½z, mean (CV%)", "setting": "[1]; 60 mg q.d., Day 10", "result": "4.923 (17.8) h"}, {"measurement": "AUC0–24, mean (CV%)", "setting": "[1]; 160 mg q.d., Day 1", "result": "3747.3 (6.4) h*ng mL^−1"}, {"measurement": "AUC0–∞, mean (CV%)", "setting": "[1]; 160 mg q.d., Day 1", "result": "3822.0 (5.7) h*ng mL^−1"}, {"measurement": "C max, mean (CV%)", "setting": "[1]; 160 mg q.d., Day 1", "result": "679.3 (28.8) ng mL^−1"}, {"measurement": "t max, median (range)", "setting": "[1]; 160 mg q.d., Day 1", "result": "1.50 (1.00–3.00) h"}, {"measurement": "AUC0–24, mean (CV%)", "setting": "[1]; 160 mg q.d., Day 10", "result": "4058.3 (6.1) h*ng mL^−1"}, {"measurement": "C max, mean (CV%)", "setting": "[1]; 160 mg q.d., Day 10", "result": "697.7 (14.7) ng mL^−1"}, {"measurement": "t max, median (range)", "setting": "[1]; 160 mg q.d., Day 10", "result": "1.00 (1.00–1.50) h"}, {"measurement": "t ½z, mean (CV%)", "setting": "[1]; 160 mg q.d., Day 10", "result": "5.357 (8.7) h"}, {"measurement": "renal clearance", "setting": "[2]; [8]", "result": "5.12 to 7.81", "unit": "L/h"}, {"measurement": "renal excretion", "setting": "[2]; [8]", "result": "15.45–20.06%"}, {"measurement": "Aet, mean (CV%)", "setting": "[2]; 20 mg q.d., Day 1", "result": "2.858 (25.1) mg"}, {"measurement": "CLR, mean (CV%)", "setting": "[2]; 20 mg q.d., Day 1", "result": "5.813 (16.4) L h^−1"}, {"measurement": "fe,t, mean (CV%)", "setting": "[2]; 20 mg q.d., Day 1", "result": "14.283 (25.1) %"}, {"measurement": "Aet, mean (CV%)", "setting": "[2]; 20 mg q.d., Day 10", "result": "3.090 (28.4) mg"}, {"measurement": "CLR, mean (CV%)", "setting": "[2]; 20 mg q.d., Day 10", "result": "5.120 (38.2) L h^−1"}, {"measurement": "fe,t, mean (CV%)", "setting": "[2]; 20 mg q.d., Day 10", "result": "15.453 (28.4) %"}, {"measurement": "Aet, mean (CV%)", "setting": "[2]; 60 mg q.d., Day 1", "result": "11.423 (28.4) mg"}, {"measurement": "CLR, mean (CV%)", "setting": "[2]; 60 mg q.d., Day 1", "result": "8.365 (41.5) L h^−1"}, {"measurement": "fe,t, mean (CV%)", "setting": "[2]; 60 mg q.d., Day 1", "result": "19.050 (28.4) %"}, {"measurement": "Aet, mean (CV%)", "setting": "[2]; 60 mg q.d., Day 10", "result": "11.087 (31.1) mg"}, {"measurement": "CLR, mean (CV%)", "setting": "[2]; 60 mg q.d., Day 10", "result": "6.740 (25.1) L h^−1"}, {"measurement": "fe,t, mean (CV%)", "setting": "[2]; 60 mg q.d., Day 10", "result": "18.475 (31.1) %"}, {"measurement": "Aet, mean (CV%)", "setting": "[2]; 160 mg q.d., Day 1", "result": "28.500 (11.0) mg"}, {"measurement": "CLR, mean (CV%)", "setting": "[2]; 160 mg q.d., Day 1", "result": "7.583 (4.9) L h^−1"}, {"measurement": "fe,t, mean (CV%)", "setting": "[2]; 160 mg q.d., Day 1", "result": "17.800 (11.0) %"}, {"measurement": "Aet, mean (CV%)", "setting": "[2]; 160 mg q.d., Day 10", "result": "32.067 (37.3) mg"}, {"measurement": "CLR, mean (CV%)", "setting": "[2]; 160 mg q.d., Day 10", "result": "7.807 (32.7) L h^−1"}, {"measurement": "fe,t, mean (CV%)", "setting": "[2]; 160 mg q.d., Day 10", "result": "20.060 (37.2) %"}, {"measurement": "mean C max in CSF", "setting": "[3]; Day 10, CV% 24.7", "result": 85.20, "unit": "ng mL^ −1"}, {"measurement": "mean AUC0–24 in CSF", "setting": "[3]; Day 10, CV% 26.5", "result": 611.0, "unit": "ng·h/mL"}, {"measurement": "semen parameters or serum hormone levels", "setting": "[4]; 23 male participants", "result": "no clinically relevant changes"}, {"measurement": "laboratory test results, vital signs or electrocardiogram readings", "setting": "[4]; Study 1001", "result": "No clinically significant changes"}, {"measurement": "nausea, most common TAK‐418‐related TEAE", "setting": "[4]; Study 1001", "result": "reported in one participant administered TAK‐418 15 mg and another administered TAK‐418 40 mg"}, {"measurement": "serious AEs, suicidal ideation/behaviour, deaths", "setting": "[4]; Study 1001", "result": "no serious AEs (SAEs), suicidal ideation/behaviour or deaths were reported"}, {"measurement": "testicular pain", "setting": "[4]; one at 15 mg (unrelated), one at 40 mg (study‐drug related)", "result": "two men given TAK‐418 reported testicular pain"}, {"measurement": "participants reporting TEAEs", "setting": "[4]; single dose 5–60 mg while fasting, 13 participants", "result": 43, "unit": "%"}, {"measurement": "severity of TEAEs", "setting": "[4]; single dose up to 60 mg", "result": "mild"}, {"measurement": "upper respiratory tract infection (most common TEAE)", "setting": "[4]; single dose, n = 3", "result": 10, "unit": "%"}, {"measurement": "visuospatial learning and memory defects", "setting": "[5]; after 2 weeks of treatment, compared with vehicle control", "result": "visuospatial learning and memory defects were rescued"}, {"measurement": "H3K4 histone modification defects", "setting": "[5]; mouse model of Kabuki syndrome", "result": "rescued H3K4 histone modification defects"}, {"measurement": "adult neurogenesis in the hippocampus", "setting": "[5]; mouse model of Kabuki syndrome", "result": "dose‐dependently normalized adult neurogenesis in the hippocampus"}, {"measurement": "autism symptoms", "setting": "[6]", "result": "improved autism symptoms"}, {"measurement": "toxicology findings", "setting": "[7]", "result": "testicular findings in a single species"}, {"measurement": "inhibition of LSD1 activity", "setting": "human LSD1", "result": "irreversibly inhibits the activity of human LSD1"}]}
